Source: PubChem
In the library only some 5.9% were active in any assay of this set; here they are far more common.
T cruzi growth – inhibitors of T. cruzi proliferation; hit rate 5.9% among 77,000; inhibition, % at 8.34 µM; T. cruzi beta-gal in NIH3T3, GalScreen luminescence, 90 h; AID 624255;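 active means mean inhibition above about 93%, with at least 55% of replicates each passing it, limit read from the data, passing the limit was not always enough; inconclusive means only one of those two conditions holds; inactive means neither condition holds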
GASC1 inh – KDM4C (human) demethylase inhibition; hit rate 0.15% among 96,000; inhibition, % at 12.5 µM; GST-KDM4C 2-372, H3K9me3 peptide, LANCE TR-FRET; Q9H3R0;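 active means mean replicate inhibition above about 25%, with at least 55% of replicates also reaching it, limit read from the data, passing the limit was not always enough; inconclusive means only one of those two conditions met; inactive means neither condition met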
Target sequence (Q9H3R0 2-372 limits assumed): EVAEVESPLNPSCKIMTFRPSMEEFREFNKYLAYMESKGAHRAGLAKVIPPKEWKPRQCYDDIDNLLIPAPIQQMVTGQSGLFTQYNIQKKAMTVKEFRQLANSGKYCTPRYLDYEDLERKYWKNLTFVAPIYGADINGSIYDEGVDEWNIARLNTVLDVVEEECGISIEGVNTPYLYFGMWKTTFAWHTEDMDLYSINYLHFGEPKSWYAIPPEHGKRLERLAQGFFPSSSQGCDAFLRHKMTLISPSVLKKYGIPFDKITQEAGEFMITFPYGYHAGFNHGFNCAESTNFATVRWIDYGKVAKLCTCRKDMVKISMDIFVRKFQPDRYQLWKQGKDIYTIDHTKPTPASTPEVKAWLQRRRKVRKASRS
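System: N-terminal GST-fused human GASC-1 (KDM4C) fragment, residues 2-372; amount: enzyme final amount 10 nM; incubation: reaction 30 min RT, detection step 1 h RT; medium: HEPES buffer, pH 7.5, plus ascorbate; technique: LANCE TR-FRET, Eu antibody, ULight-streptavidin, EDTA, ex 340 nm, em 618/671 nm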
Pf Dd2 growth – inhibitors of Plasmodium falciparum Dd2 growth | P. falciparum Dd2 growth, SYBR Green, 72 h; stronger effect = lower value | activity change, % at 10 µM | hit rate 2.3% among 94,000; in the data active means activity change below about -80%; inconclusive means no clear call, values can overlap the other calls
IDH1 R132H inh – IDH1 R132H (human) inhibition. hit rate 0.18% among 70,000. inhibition, % at 10 µM. IDH1 R132H reductase, diaphorase/resazurin fluorescence, 60 min; in the data active means inhibition above about 34%; inconclusive means no clear call, values can overlap the other calls; inactive means below about 11%;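 further: 0% = DMSO and 100% = no enzyme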
Numbers without * were called inactive; ? = inconclusive; . = no result given.

SMILES	T cruzi growth	GASC1 inh	Pf Dd2 growth	IDH1 R132H inh
COc1ccc(S(=O)(=O)N(C)C[C@H]2OCCCC[C@@H](C)Oc3ccc(NC(=O)C4CCCCC4)cc3C(=O)N([C@@H](C)CO)C[C@H]2C)cc1	57	1	-59	-3
CC(C)(C)[S@](=O)N1Cc2cc(C(=O)N[C@@H]3CCN(Cc4ccccc4)C3)nc(-c3cccc(-c4cccnc4)c3)c2[C@@H]1CCO	91	-3	-88*	1
Cc1noc(C)c1NC(=O)Nc1ccc2c(c1)C(=O)N([C@@H](C)CO)C[C@@H](C)[C@H](CN(C)C(=O)Nc1ccccc1)OCCCC[C@@H](C)O2	11	0	-14	1
COc1ccc(Cl)cc1N(CC(=O)Nc1ccccc1F)S(C)(=O)=O	.	.	.	0
CCCC#Cc1ccc2c(c1)O[C@H](CN(C)Cc1ccccc1)[C@@H](C)CN([C@@H](C)CO)S2(=O)=O	.	-1	-22	1
O=C(C[C@@H]1C=C[C@@H](NC(=O)C2CCC2)[C@H](CO)O1)NC1CCC1	.	-2	-87*	-1
COc1ccccc1-c1cccc(-c2nc(C(=O)Nc3nccs3)cc3c2[C@H](CCO)N(C(=O)CC2CC2)C3)c1	.	6	-86*	.
C[C@H](CO)N1C[C@H](C)[C@H](CN(C)S(C)(=O)=O)Oc2ccc(NC(=O)Nc3ccccc3)cc2CC1=O	.	13	4	1
COc1ccc2c3c([nH]c2c1)[C@@H](CO)N(CC1CC1)CC31CN(C(=O)c2ccccc2)C1	.	0	-85*	.
CC(C)CC#Cc1ccc2c(c1)O[C@@H](CN(C)Cc1cccnc1)[C@H](C)CN([C@@H](C)CO)S2(=O)=O	94	0	.	19
C[C@@H]1CN([C@H](C)CO)C(=O)c2cc(NS(=O)(=O)c3ccc(Cl)cc3)ccc2O[C@@H](C)CCCCO[C@H]1CN(C)C(=O)Nc1ccc(C(F)(F)F)cc1	86	3	-68	5
COc1ccc(NC(=O)N(C)C[C@H]2Oc3ccc(NC(=O)Nc4ccc(C(F)(F)F)cc4)cc3CC(=O)N([C@H](C)CO)C[C@@H]2C)cc1	35	-1	-88*	1
COc1ccccc1S(=O)(=O)N[C@@H]1C=C[C@@H](CC(=O)N2CCOCC2)O[C@@H]1CO	-90	-1	6	0
COc1ccccc1-c1ccccc1[C@@H]1[C@@H](CO)N(C(=O)C2CC2)[C@H]1C#N	.	-2	7	.
CCCNC(=O)N1[C@H](C#N)[C@H](c2ccccc2)[C@H]1CO	37	0	-39	.
CCCC(=O)N1CCC2(CC1)CN(Cc1ccncc1)[C@@H](CO)c1[nH]c3cc(OC)ccc3c12	.	0	-91*	.
C[C@@H]1CCCCO[C@H](CN(C)C(=O)Nc2ccc3c(c2)OCO3)[C@H](C)CN([C@H](C)CO)C(=O)c2cc(NC(=O)C3CCCCC3)ccc2O1	47	-2	-86*	.
C[C@H](CO)N1C[C@H](C)[C@H](CN(C)Cc2ccc(C(=O)Nc3ccccc3N)cc2)Oc2ccc(NC(=O)Cc3ccccc3)cc2CC1=O	.	-2	-87*	.
C[C@@H]1CN([C@H](C)CO)C(=O)c2ccccc2-c2ccccc2CO[C@@H]1CN(C)Cc1ccccc1C(F)(F)F	.	-1	-93*	.
CCC(=O)N1CC2(C1)CN(Cc1cc(F)ccc1F)[C@H](CO)c1[nH]c3cc(OC)ccc3c12	.	-2	-90*	.
C[C@@H]1CN([C@@H](C)CO)C(=O)c2cccc(NC(=O)c3nc4ccccc4s3)c2O[C@H]1CN(C)C(=O)NC1CCCCC1	0	1	-89*	-2
COc1ccc2c3c([nH]c2c1)[C@@H](CO)N(Cc1cccc(F)c1)CC31CN(C(C)=O)C1	.	1	-85*	.
COc1ccc(S(=O)(=O)Nc2ccc3c(c2)C(=O)N([C@@H](C)CO)C[C@H](C)[C@@H](CN(C)S(=O)(=O)c2ccccc2)OCCCC[C@@H](C)O3)cc1	.	-1	-88*	-3
C[C@@H]1CN([C@H](C)CO)C(=O)c2cccc(NC(=O)c3ccc(-c4nccs4)cc3)c2O[C@H]1CN(C)Cc1ccc(C(F)(F)F)cc1	96	0	-91*	1
C[C@@H]1CN([C@H](C)CO)C(=O)c2cc(NC(=O)Cc3ccccc3)ccc2O[C@H]1CN(C)C(=O)Nc1ccc(C(F)(F)F)cc1	35	-1	2	.
